This note sets out measurements from article PMC8680456 (Advanced therapeutics, 2021).

Data set [1] can be described thus: Cleavage of niche-responsive LXR PAs. Format: physicochemical. As to conditions: 1 mM PA, 37 °C. The essentials:
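Linker-bearing PAs at 1 mM in PBS. ROS-linked: 250 μM H2O2 + 50 μM CuSO4. NDEC-linked: 10 mM TCEP. SPDP-linked: 10 mM TCEP or 10 mM DTT. PBS-only controls. Incubated at 37 °C, 5% CO2; sampled at 24 h, 4 and 7 days; stored −20 °C. LC-MS: C18 UPLC column at 40 °C, electrospray 4.7 kV, capillary 350 °C, 150–2000 m/z, 120,000 resolution.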

For data set [2], the system named is cholesterol-laden macrophages. In words: PA colocalization with cholesterol. In kind it is cell-based. As to conditions: 32 μM LXR or PA epitope equivalents, 24 hours.
The next data set has as its system ABCA1. As to the kind of experiment: ABCA1 and CD68 immunofluorescence in aortic roots. Format: in vivo. To be noted: LDLR KO mice, eight weeks of twice weekly injections, versus PBS control, n≥6. The essentials: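 LDLR KO male and female mice, obtained at 4 weeks, fed high-fat diet 14 weeks, then given tail-vein injections twice weekly for 8 weeks under isoflurane; PBS controls. Perfused with PBS and 2% paraformaldehyde; aortic roots sectioned. Blocked in TBST (0.1% Triton) with 10% horse serum 1 h RT; anti-CD68 (1:500) and anti-ABCA1 (1:1000) overnight 4 °C. Fluorescence pixel intensity quantified; two-factor ANOVA, Dunnett's vs PBS, n≥6.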

The next data set has as its system RIP3. As to the kind of experiment: Liver toxicity by RIP3 expression. As to conditions: mouse, in vivo.

Consider “C16-VVAAEE-PEG4-NDEC-K(LXR) [NDEC-LXR PA]”, for which the “PA cleavage by day 4” value in data set [1] (10 mM TCEP in PBS, day 4, LC-MS) was “complete cleavage”.

Regarding `O=C(O)Cc1cccc(OCCCN(Cc2cccc(C(F)(F)F)c2Cl)CC(c2ccccc2)c2ccccc2)c1` [LXR, GW3965], in data set [2], the “confocal microscopy observation of cholesterol-laden macrophages” value is recorded as “appeared to be undergoing cell death”. In the data set on ABCA1, the “ABCA1 expression relative to number of CD68+ macrophages” value is listed as “significant increase in ABCA1 expression”. Also, in the data set with RIP3, the “liver toxicity by RIP3 expression” value is given as “Liver toxicity was observed”.

In the case of “C16-VVAAEE-PEG4-K-PPPPP-K(Mtt) [ROS-LXR PA]”, the “PA cleavage after 1 week” value in data set [1] (250 μM H2O2 + 50 μM CuSO4 in PBS, 1 week, LC-MS) is given as “completely cleaved”.
